Screening results (PubChem BioAssay)
ALR inh – human ALR oxidase inhibition via reduced H2O2 | P55789 | purified ALR, DTT oxidation, H2O2 HRP-luminol luminescence | inhibition, % (concentration not given with the values) | 290,000 tested, 3.8% active | AID 485317;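 active = mean replicate inhibition above about 79%, with every replicate also reaching it, limit read from the data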
Target sequence (P55789 whole entry, looked up): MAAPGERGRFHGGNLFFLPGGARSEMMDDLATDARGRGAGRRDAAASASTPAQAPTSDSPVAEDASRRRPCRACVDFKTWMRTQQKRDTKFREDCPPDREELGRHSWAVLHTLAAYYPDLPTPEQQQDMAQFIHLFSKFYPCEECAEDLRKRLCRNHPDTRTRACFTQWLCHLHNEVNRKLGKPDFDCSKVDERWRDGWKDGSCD
CAL PDZ FP-1 – inhibitors of human CAL PDZ peptide binding; 330,000 tested, 0.02% active; inhibition, % at 20 µM; purified CAL PDZ, TMR-peptide fluorescence polarization, 1 h; AID 504414; Q9HD26;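 active = highest replicate inhibition of at least 40%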;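 also: plate controls were DMSO neutral control wells for no effect and unlabeled competitor peptide control wells for full effect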
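Material: tagged CAL PDZ protein CerCALP, purified; buffer or medium: sodium phosphate/NaCl buffer pH 7.4 with TCEP, IgG, Thesit; also added: fluorescent TMR peptide probe; schedule: 1 h incubation at room temperature before polarization reading; technique: fluorescence polarization from S- and P-plane intensities, G-factor corrected; control set: unlabelled peptide and DMSO controls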
Rtt109 Vps75 – inhibitors of Candida albicans Rtt109/Vps75 histone acetyltransferase; Q5AAJ8; purified Rtt109/Vps75, ThioGlo CoA-SH fluorescence, 4 h; inhibition, % at 34.9 µM; 330,000 tested, 0.16% active; AID 540336;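 active = inhibition of at least 50% in every replicate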
Target sequence (Q5AAJ8 whole entry, looked up): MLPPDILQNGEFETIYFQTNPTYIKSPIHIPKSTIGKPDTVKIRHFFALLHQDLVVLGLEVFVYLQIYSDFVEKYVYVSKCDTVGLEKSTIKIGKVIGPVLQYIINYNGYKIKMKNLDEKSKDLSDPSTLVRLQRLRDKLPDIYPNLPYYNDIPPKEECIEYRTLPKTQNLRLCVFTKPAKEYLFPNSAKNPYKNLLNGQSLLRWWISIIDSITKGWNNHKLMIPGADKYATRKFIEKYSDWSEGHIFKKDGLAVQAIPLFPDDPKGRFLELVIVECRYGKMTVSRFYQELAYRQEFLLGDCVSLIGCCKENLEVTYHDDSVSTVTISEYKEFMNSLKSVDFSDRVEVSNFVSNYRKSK
DYRK1A inh – Dyrk1A (rat) kinase inhibition; inhibition, % at 12.5 µM; 310,000 tested, 0.43% active; ADP-Glo luminescence, NFATc1 peptide; Q63470; in the data active = inhibition above about 50%;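 also: plate controls were vehicle with enzyme for no effect and no enzyme for full effect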
CAL PDZ FP-2 – CAL PDZ (human) peptide binding inhibition; purified CAL PDZ, TMR-peptide fluorescence polarization, 1 h; 300,000 tested, 0.92% active; Q9HD26; inhibition, % at 24.9 µM; AID 602252;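 active = mean inhibition of at least 30% with at least half of replicates also reaching 30%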;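 also: 0% = DMSO neutral control and 100% = excess unlabeled competitor peptide PRC23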
The depositor's hits bear a star; nt = not tested or not shown. An excerpt weighted towards active compounds, which were near 4.3% of everything screened.

SMILES	ALR inh	CAL PDZ FP-1	Rtt109 Vps75	DYRK1A inh	CAL PDZ FP-2
C=CCOc1cccc(C(=O)N2CCCC(Nc3ccc(F)cc3)C2)c1 (stereo not drawn)	59	1	-3	-3	-5
C1CCCC(NC2=NCCO2)CCC1	-1	-1	2	-2	59*
Cc1ccc(CN2CCN(c3cccc4[nH]ccc34)CC2)cc1	99*	-1	-4	3	-2
CSc1nncc(/C(C)=N\Nc2cccc(C)c2)n1	16	-1	7	9	-1
C/C(CC(=O)Nc1ccc(N(C)C)cc1)=N\NC(=O)c1ccc([N+](=O)[O-])cc1Cl	100*	-1	0	nt	-3
Cc1c(NS(=O)(=O)c2cc(C(=O)NCc3cccnc3)ccc2Cl)c(=O)n(-c2ccccc2)n1C	-2	0	2	nt	82*
CCc1cc(C(=O)Nc2ncccc2O)sc1C	14	-2	0	-2	-3
CC1CC(C)CN(C(=O)c2cc(S(=O)(=O)N3CCCCC3)ccc2Cl)C1 (stereo not drawn)	1	0	1	-7	2
CCCC(=O)NCCc1cc(OC)c(OC)cc1Br	-98	-3	-4	2	0
CCN1C[C@@H]2[C@@H]3C(=O)N(Cc4ccccc4)C(=O)[C@@H]3[C@](C)(C1=O)N2C(=O)c1ccccc1	nt	-1	0	-8	1
CC1(C)CC2CC(C)(CN2Cc2cccc([N+](=O)[O-])c2)C1 (stereo not drawn)	3	0	6	-4	-1
Cc1ccc(CN2CCSc3ccc(C(=O)NC4CCN(Cc5ccccc5)CC4)cc32)cc1	27	-2	0	0	-2
O=C(CSc1nc2ccccc2o1)Nc1nc(-c2ccccc2)c(-c2ccccc2)s1	-10	-1	6	-3	-4
CCCCN(C1CCS(=O)(=O)C1)S(=O)(=O)c1ccc(OC)cc1 (stereo not drawn)	14	-3	-5	-8	-3
O=C(O)/C=C\C(=O)Nc1ccccc1N1CCN(c2ccccc2)CC1	98*	1	4	-5	-3
COc1ccc(Cc2nnc(N/N=C(\C)c3ccccc3)[nH]c2=O)cc1OC	5	0	-4	1	-1
COc1cccc(/C=N/Nc2ccccc2C(=O)O)c1O	44	0	10	15	81*
O=C(Nc1ccccc1N1CCCC1)c1ccccc1Cl	99*	nt	3	1	-4
O=C1CCCC2=C1C(c1ccc(O)c(O)c1)Nc1ccc3ncccc3c12 (stereo not drawn)	99*	-15	2	-2	5
COC(=O)C1(Cc2ccc(O)cc2)OC(=O)C(O)=C1c1ccc(O)cc1 (stereo not drawn)	99*	1	6	12	0
CC(C)NC(=O)Nc1cccs1	97*	-1	1	-4	1
CC(OC(=O)c1ccco1)C(=O)Nc1ncc(Cl)cc1Cl (stereo not drawn)	1	-1	4	6	4
CCc1ccc(OCc2cnc(Cl)s2)cc1	-6	-1	-3	3	3
C=CCn1c(-c2ccccc2[N+](=O)[O-])n[nH]c1=S	89*	0	-1	-4	2
O=[N+]([O-])c1cccc2c(S(=O)(=O)N3CCOCC3)cccc12	-22	-1	0	-7	-2
SMILES	ALR inh	CAL PDZ FP-1	Rtt109 Vps75	DYRK1A inh	CAL PDZ FP-2
C/C(=N\NC(=O)NC1CCCCC1)c1ccco1	14	-1	4	nt	-4
O=C1CN(C(=O)COc2ccccc2Cl)c2ccccc2N1	-3	0	-17	-3	45*
Cc1ccccc1NC(=O)Cc1nnc(N)s1	nt	0	3	nt	-8
CCN(CC)c1ccc(/C=C2/C(=O)c3ccc(C(=O)O)cc3C2=O)cc1	98*	-1	-5	4	-4
CCC(C)[C@H](N)c1nnc(SCC(=O)c2ccc(Cl)cc2)o1 (stereo partly drawn)	98*	-2	-2	1	nt
Cc1ccc(/C=C(\C#N)C(=O)NC(C)C)o1	-1	-1	4	nt	-1
O=C(Nc1ccccc1Cl)c1cnccn1	-3	-1	-4	-3	nt
O=C(COc1ccc2cc(Br)ccc2c1)N1CCOCC1	nt	-1	-2	1	103*
CCO[C@H]1OC(C(=O)N2CCN(C)CC2)=C[C@@H](C2CC2)[C@@H]1CCCO	-3	-2	7	5	-2
Nc1cccc(-c2csc(-n3ncc(C(=O)O)c3C(F)(F)F)n2)c1	99*	-4	-6	10	-11
CCOc1cccc(N2CCN(CCNC(=O)Nc3ccc(C)cc3)CC2)c1C	nt	0	-6	nt	37*
Cc1ccsc1C(=O)N/N=C/C=C/c1ccccc1[N+](=O)[O-]	-2	-1	2	1	79*
O=C(O)c1cc(-c2ccc(Cl)s2)nc2ccccc12	93*	-3	5	nt	-9
CN(CC(=O)Nc1ccccc1Cl)C(=O)COC(=O)Cc1ccc(F)cc1	-1	-2	-10	-1	-3
Cc1cc(OC(=O)c2cc(Cl)ccc2Cl)c([N+](=O)[O-])c(=O)[nH]1	-4	-1	-2	-2	nt
CC(C)(C)NC(=O)C(Cc1ccccc1)NS(=O)(=O)c1ccc2c(c1)CCC(=O)N2 (stereo not drawn)	98*	-1	-5	4	-8
CC(C)(C)c1ccc(C(=O)N2CCN(CCNC(=O)C(=O)NCc3ccccc3)CC2)cc1	-6	1	2	3	-2
O=Cc1ccccc1OCCOc1ccc([N+](=O)[O-])cc1	8	0	6	-1	1
Cc1ccc(-c2nc3ncccn3c2Nc2ccc3c(c2)OCCO3)o1	99*	-5	6	11	-3
NC(=O)c1ccsc1NC(=O)COC(=O)COc1ccccc1F	78*	-2	7	-3	-5
Nc1cccc(-n2nnnc2CN2CCOCC2)c1	-6	0	5	-1	-3
O=C(NCc1cccnc1)C(=O)NCC(c1ccco1)N1CCN(c2ccccc2)CC1 (stereo not drawn)	98*	-3	2	-6	-4
CN(Cc1ccccc1)C(=O)c1[nH]cnc1C(=O)N[C@@H](Cc1ccccc1)C(=O)OC(C)(C)C	2	0	15	8	-3
Cc1nnsc1C(=O)N1CCN(c2ccc(F)cc2)CC1	3	0	2	nt	37*
Cc1ccc(NC(=O)CSCc2ccco2)cc1	99*	-2	2	1	-1
Cc1ccc(SCC(=O)Nc2ccc(F)cc2[N+](=O)[O-])cc1C	96*	0	-3	21	-2
